Compound activity: PubChem BioAssay, The Scripps Research Institute Molecular Screening Center
Rows were chosen to be rich in hits. Some 2.1% of all compounds tested hit in one or more screens of this group.
PKA-R2B activ: activators of PKA-R2B holoenzyme, primary screen, biochemical, fluorescence polarization, Cy5-IP20, human | activation, % at 11.4 µM | 340,000 compounds, 0.079% hits | AID 504700, 2011 | cAMP-dependent protein kinase catalytic subunit beta (Homo sapiens) + cAMP-dependent … | PKA-R2B holoenzyme dissociation; R2B truncated from residue 108, S112A mutant; 0% DMSO only, 100% 113 µM cGMP;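 active = activation above a cutoff set at the mean over all compounds plus 3 SD, cut at about 18% in these data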;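 also: higher means more holoenzyme dissociation and a rise in polarization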
Target sequence (P31323 whole entry, looked up, other chains not shown, the tested form may be a part): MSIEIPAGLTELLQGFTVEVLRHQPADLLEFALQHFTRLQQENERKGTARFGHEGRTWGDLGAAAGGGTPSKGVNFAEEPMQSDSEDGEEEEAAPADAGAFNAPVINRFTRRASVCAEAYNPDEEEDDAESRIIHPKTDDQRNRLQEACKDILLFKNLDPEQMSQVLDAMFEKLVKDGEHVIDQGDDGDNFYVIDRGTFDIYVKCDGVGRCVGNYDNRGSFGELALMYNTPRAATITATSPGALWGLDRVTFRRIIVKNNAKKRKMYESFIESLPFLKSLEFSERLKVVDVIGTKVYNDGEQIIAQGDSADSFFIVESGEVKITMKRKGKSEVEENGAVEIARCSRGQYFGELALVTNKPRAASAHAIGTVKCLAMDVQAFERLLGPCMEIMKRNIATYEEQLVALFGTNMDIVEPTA
IMP-1 inh-1: IMP-1 metallo-beta-lactamase inhibitors, primary screen, biochemical, epi-absorbance readout, Pseudomonas aeruginosa enzyme; purified IMP-1, nitrocefin hydrolysis, epi-absorbance fluorescence; metallo-beta-lactamase IMP-1 (Pseudomonas aeruginosa); 290,000 compounds, 0.45% hits; inhibition, % at 5.6 µM; AID 1556, 2009;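 active = inhibition above the mean plus 3 SD of all compounds in the same screening run, cut at about 4.5% in these data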;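 also: 0% = IMP-1 with DMSO and 100% = DMSO wells lacking enzyme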
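System: Purified IMP-1 | Read-out basis: Percent enzyme inhibition | Controls: IMP-1 with DMSO as 0%, enzyme-free DMSO as 100% | Replicates: One well per compound | Doses: 5.6 µM nominal single concentration | Detection: Epi-absorbance fluorescence, 480 nm excitation, 530 nm emission | Incubation: 25 °C, 15 min preincubation, 25 min reaction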
MsrA act: bovine MsrA enzyme activators, primary screen, biochemical, absorbance, HTS | Methionine sulfoxide reductase A (Bos taurus) | purified bovine MsrA, absorbance read-out | activation, % at 10.6 µM | 360,000 compounds, 0.3% hits | AID 602163, 2012; in the data active = activation above about 7.5%;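 also: 0% = vehicle and 100% = reference activator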
PKA-R1A activ: activators of PKA-R1A holoenzyme, primary screen, biochemical, fluorescence polarization, Cy5-IP20, bovine R1A, mouse PKAc | PKA-R1A dissociation; scaled: DMSO 0%, 113 µM cGMP 100% | activation, % at 11.4 µM | 340,000 compounds, 0.083% hits;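 active = percent activation above the mean of all tested compounds plus 3 SD, cut at about 19% in these data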;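 also: higher means more PKAc released from R1A so a rise in polarization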
MsrA inhibitor: bovine MsrA enzyme inhibitors, primary screen, biochemical, absorbance, HTS; Methionine sulfoxide reductase A (Bos taurus); purified bovine MsrA, absorbance read-out; inhibition, % at 15.5 µM; 360,000 compounds, 0.75% hits; AID 651718, 2012; in the data active = inhibition above about 4.5%;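 also: 0% = vehicle wells with enzyme and 100% = reference inhibitor wells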
VIM-2 inh: VIM-2 metallo-beta-lactamase inhibitors, primary screen, biochemical, epi-absorbance readout, Pseudomonas aeruginosa enzyme; 290,000 compounds, 0.89% hits; purified VIM-2, nitrocefin hydrolysis, epi-absorbance fluorescence; inhibition, % at 5.6 µM;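 active = inhibition above the mean of all tested compounds plus 3 SD, cutoff set per screening run, cut at about 7.5% in these data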;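 also: red hydrolysis product quenches plate fluorescence so inhibitors raise well fluorescence; 0% = enzyme with DMSO and 100% = DMSO without enzyme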
IMP-1 inh-2: IMP-1 metallo-beta-lactamase inhibitors, confirmation, selectivity assay for selective VIM-2 inhibitor project, biochemical, epi-absorbance readout, triplicate | shares compounds with VIM-2 inh | purified IMP-1, nitrocefin hydrolysis, epi-absorbance fluorescence | inhibition, % at 5.6 µM | 1,300 tested, under 10 active | AID 1856, 2009; call rule not given here;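 also: 0% = enzyme with vehicle and 100% = vehicle without enzyme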
VIM-2 FRET inh: VIM-2 inhibitors in FRET format, confirmation, artefact control for selective VIM-2 inhibitor project, biochemical, epi-absorbance artifact exclusion; shares compounds with VIM-2 inh; purified VIM-2, CCF2 FRET substrate hydrolysis; inhibition, % at 5.6 µM; 1,300 compounds, 23% hits;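 active = inhibition above the mean of all tested compounds plus 3 SD, cut at about 19% in these data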;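 also: 0% = VIM-2 plus DMSO and 100% = no enzyme wells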
TEM-1 inh: TEM-1 serine beta-lactamase inhibitors, counter-screen for VIM-2 inhibitor project, biochemical, epi-absorbance, HTS. shares compounds with VIM-2 inh. Purified TEM-1, nitrocefin hydrolysis, epi-absorbance fluorescence. inhibition, % at 5.6 µM. 1,300 compounds, 3% hits;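 active = inhibition above that campaign's mean inhibition plus 3 SD, cut at about 0.46% in these data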;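 also: 0% = TEM-1 with DMSO and 100% = TEM-1 with 100 µM potassium clavulanate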
Target sequence (P62593 whole entry, looked up): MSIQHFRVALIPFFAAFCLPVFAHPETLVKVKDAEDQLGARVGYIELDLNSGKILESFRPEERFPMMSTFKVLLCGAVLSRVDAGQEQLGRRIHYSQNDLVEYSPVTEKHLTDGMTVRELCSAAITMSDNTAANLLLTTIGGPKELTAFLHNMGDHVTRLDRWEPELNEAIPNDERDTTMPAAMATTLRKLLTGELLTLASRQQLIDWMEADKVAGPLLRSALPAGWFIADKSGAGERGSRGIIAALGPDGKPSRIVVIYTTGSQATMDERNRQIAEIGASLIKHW
VIM-2 inh conf: VIM-2 metallo-beta-lactamase inhibitors, confirmation, biochemical, epi-absorbance, hits shared with IMP-1 screen | shares compounds with VIM-2 inh | purified VIM-2, nitrocefin hydrolysis | inhibition, % at 5.6 µM | 1,300 compounds, 96% hits;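 active = inhibition of the VIM-2 beta-lactamase enzyme above about 11% from the earlier first-round screen, limit read from the data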;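 also: 0% = VIM-2 with DMSO and 100% = buffer wells without enzyme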
An asterisk follows results filed as active; . = not tested or not shown.

SMILES	PKA-R2B activ	IMP-1 inh-1	MsrA act	PKA-R1A activ	MsrA inhibitor	VIM-2 inh	IMP-1 inh-2	VIM-2 FRET inh	TEM-1 inh	VIM-2 inh conf
O=C(Nc1ccccc1F)c1coc(=O)c(Br)c1	-12	0	-7	2	3	-2	.	.	.	.
COc1ccc(C(C)(C)C)cc1NC(=O)CCN1C(=O)NC(C)(C)C1=O	-5	.	-1	-5	0	.	.	.	.	.
CCOc1ccc(C(=O)Nc2ccc(N3CCN(C)CC3)cc2)cc1[N+](=O)[O-]	9	-3	-2	3	1	30*	-2	-3	-7	58*
CCC1SC2=NC(C)=C(C(=O)OC)C(c3ccc(C(=O)OC)cc3)N2C1=O (stereo unspecified)	-12	-1	-2	-1	2	-2	.	.	.	.
Cc1cccc(CC(C)NC(=O)c2cc(COc3ccc(C)c(C)c3)on2)n1 (stereo unspecified)	-7	-1	-3	5	1	-2	.	.	.	.
Cc1nc(-c2ccccn2)nc(SCC(=O)c2ccccc2)c1Cl	.	-2	-6	.	0	54*	-4	-25	-6	72*
C/C(=N\Nc1ccccc1Cl)c1ccc(-n2ccnc2)cc1	-3	-2	-3	-9	0	4	.	.	.	.
CN(CCCNC(=O)c1cccn2c(=O)c3ccccc3nc12)Cc1ccccc1	-9	-2	0	-10	2	22*	-3	-3	-7	45*
O=C(NCc1ccccc1)Nc1nnc([C@@H]2C[C@H](O)[C@@H](CO)O2)s1	.	.	-2	.	2	.	.	.	.	.
CC(C)Nc1c([N+](=O)[O-])c(=O)oc2ccccc12	9	-1	-2	-12	2	-2	.	.	.	.
Oc1ccccc1-c1n[nH]c(=S)n1Cc1ccccc1	4	-3	1	10	1	13*	-4	26*	-9	15*
CC1(C(=O)OCC(=O)Nc2cc(S(=O)(=O)N3CCOCC3)ccc2Cl)CC1(Cl)Cl (stereo unspecified)	-5	.	-2	2	0	.	.	.	.	.
Cc1cccc(C(=O)NC(=S)Nc2ccc(S(=O)(=O)N3CCN(C)CC3)cc2)c1	-6	-3	-1	-5	0	38*	-2	3	-9	69*
Cn1c2ccccc2c(=O)c2cc(C#Cc3ccccn3)ccc21	-4	-3	0	7	0	14*	-2	-8	-5	17*
CCN(CC)CCSc1nnc2c3ccccc3n(Cc3ccccc3)c2n1	2	-3	-4	5	1	31*	-3	4	-10	49*
COc1ccc(-n2c(=S)[nH]c3ccccc3c2=S)cc1	-3	-2	-12	-1	-1	14*	-3	27*	-5	19*
CCc1csc(CNC(=O)C2CCC(=O)N(Cc3cccc(OC)c3)C2)n1 (stereo unspecified)	4	.	0	5	0	.	.	.	.	.
C[n+]1cccc(/C=N/Nc2nc(Cl)c(C#N)c(Cl)c2Cl)c1	.	-3	0	.	4	41*	-3	32*	-6	57*
CCc1nc2c(OCCOc3ccc(F)cc3)cccn2c1N(C)C(=O)c1cccs1	.	.	-1	.	1	.	.	.	.	.
CCCCCCOc1ccc(N2C(=O)CC(SCCN)C2=O)cc1 (stereo unspecified)	9	-4	0	-8	-2	15*	-2	6	-6	5
COc1ccc(CCn2c(=N)c(C(=O)NCC3CCCO3)cc3c(=O)n4ccccc4nc32)cc1OC (stereo unspecified)	-11	-2	-3	-7	2	14*	-2	-1	-5	21*
Cc1ccccc1OCCOC(=O)c1cc(S(=O)(=O)N2CCOCC2)ccc1C	-10	.	-3	5	0	.	.	.	.	.
COc1cc(OC)cc(C(=O)Nc2cccc3ccccc23)c1	1	-5	-4	-6	-1	-2	.	.	.	.
O=C1c2ccccc2C(=O)N1c1cccc2cccnc12	6	-3	-7	-2	1	14*	-3	-1	-3	3
CCN(CC)CCSc1nnc2c3cc(F)ccc3n(Cc3ccccc3)c2n1	-13	-1	0	-12	0	23*	-3	3	-6	37*
SMILES	PKA-R2B activ	IMP-1 inh-1	MsrA act	PKA-R1A activ	MsrA inhibitor	VIM-2 inh	IMP-1 inh-2	VIM-2 FRET inh	TEM-1 inh	VIM-2 inh conf
O=c1cc(CN2CCCC2)c2ccccc2o1	.	.	.	.	1	.	.	.	.	.
Cc1ccc(-c2nc3ncccc3o2)cc1N	3	-2	-4	3	1	-1	.	.	.	.
COc1cccc(-n2c(CCn3nc(C)c([N+](=O)[O-])c3C)n[nH]c2=S)c1	-5	-3	-4	10	0	14*	-3	38*	-4	25*
CC(C)C(=O)Nc1ccc(-c2nc3ncccc3o2)cc1	3	-1	1	6	4.6*	-1	.	.	.	.
O=c1[nH]c(SCc2n[nH]c(=S)n2-c2ccccc2)nc2ccccc12	-15	-3	-8	-12	-1	28*	-1	55*	0	40*
Cc1cc(=O)n2c3ccccc3n(CC(O)CN3CCN(CCO)CC3)c2c1C#N (stereo unspecified)	-2	-3	-6	4	3	22*	-5	0	-10	38*
COc1cc(OC)c2c(=O)c(OC)c(-c3ccc(OC)c(OC)c3)oc2c1	-3	-2	-3	-2	.	16*	-2	-6	-3	35*
O=C(CCl)N1c2ccccc2Sc2c1ccc1ccccc21	-10	.	-4	-1	1	.	.	.	.	.
OC1=C(O)c2nc3cc(C(F)(F)F)ccc3nc21	0	1	-5	-1	2	17*	-4	-1	-6	2
